Columns and labels:
Format in all cases: functional
Candida albicans = test: Antifungal activity against Candida albicans MTCC 7253 at 10 ug per disk after 2 to 3 days by disc diffusion method; details: read-out: DIZ
How it was run: (§1)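 Fungal inoculum: a loopful of each strain suspended in saline, spread evenly on yeast extract potato dextrose agar with a sterile glass spreader. Sterile 5 mm discs loaded with test compound in DMSO placed on the agar. Plates incubated 2–3 days at room temperature. Nystatin as reference standard. Zones of inhibition measured and compared with control and standard.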

Aspergillus flavus = test: Antifungal activity against Aspergillus flavus MTCC 8188 at 10 ug per disk after 2 to 3 days by disc diffusion method; details: for zone of inhibition at 10 µg/disc: read-out: DIZ; how it was run: as §1
Staphylococcus aureus = test: Antibacterial activity against Staphylococcus aureus MTCC 1430 at 10 ug per disk after 24 hrs by disc diffusion method; details: MTCC 1430, 24 h, read-out: DIZ
How it was run: (§2)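 Standard 0.5 McFarland inoculum spread evenly over nutrient agar plates with a sterile L-shaped glass spreader. Plates incubated 24 h at 37 °C. Gentamicin as reference standard. Read-out: zone of inhibition in mm, measured in triplicate and compared with control and standard.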

Klebsiella pneumoniae = test: Antibacterial activity against Klebsiella pneumoniae MTCC 618 at 10 ug per disk after 24 hrs by disc diffusion method; details: for zone of inhibition at 10 µg/disc: MTCC 618, 24 h, read-out: DIZ; how it was run: as §2
Escherichia coli = test: Antibacterial activity against Escherichia coli MTCC 1573 at 10 ug per disk after 24 hrs by disc diffusion method; details: MTCC 1573, 24 h, read-out: DIZ; how it was run: as §2
Pseudomonas aeruginosa = test: Antibacterial activity against Pseudomonas aeruginosa MTCC 2453 at 10 ug per disk after 24 hrs by disc diffusion method; details: MTCC 2453, 24 h, read-out: DIZ; how it was run: as §2
Bacillus subtilis = test: Antibacterial activity against Bacillus subtilis MTCC 121 at 10 ug per disk after 24 hrs by disc diffusion method; details: for zone of inhibition at 10 µg/disc: MTCC 121, 24 h, read-out: DIZ; how it was run: as §2

Molecule	zone of inhibition at 10 µg/disc (Candida albicans)	zone of inhibition at 10 µg/disc (Aspergillus flavus)	zone of inhibition at 10 µg/disc (Staphylococcus aureus)	zone of inhibition at 10 µg/disc (Klebsiella pneumoniae)	zone of inhibition at 10 µg/disc (Escherichia coli)	zone of inhibition at 10 µg/disc (Pseudomonas aeruginosa)	zone of inhibition at 10 µg/disc (Bacillus subtilis)	inhibition zone (IZ) (Klebsiella pneumoniae)	inhibition zone (IZ) (Bacillus subtilis)	inhibition zone (IZ) (Aspergillus flavus)
CCCCc1nc(Cl)c(-c2cc(-c3ccc([N+](=O)[O-])cc3)nc3c2C(=O)c2ccccc2-3)n1Cc1ccccc1	11 mm	6 mm	10 mm	10 mm	8 mm	10 mm	10 mm			
GENTAMICIN								19 mm	14 mm	
CCCCc1nc(Cl)c(-c2cc(-c3ccc4sc5ccccc5c4c3)nc3c2C(=O)c2ccccc2-3)n1Cc1ccccc1	14 mm	10 mm	12 mm	11 mm	8 mm	7 mm	9 mm			
CCCCc1nc(Cl)c(-c2cc(-c3cccs3)nc3c2C(=O)c2ccccc2-3)n1Cc1ccccc1	10 mm	5 mm	10 mm	10 mm	9 mm	11 mm	10 mm			
CCCCc1nc(Cl)c(-c2cc(-c3ccccc3)nc3c2C(=O)c2ccccc2-3)n1Cc1ccccc1	10 mm	8 mm	12 mm	11 mm	9 mm	10 mm	8 mm			
CCCCc1nc(Cl)c(-c2cc(-c3cc(OC)c(OC)c(OC)c3)nc3c2C(=O)c2ccccc2-3)n1Cc1ccccc1	10 mm	6 mm	12 mm	11 mm	9 mm	7 mm	9 mm			
CCCCc1nc(Cl)c(-c2cc(-c3ccc(Br)s3)nc3c2C(=O)c2ccccc2-3)n1Cc1ccccc1	9 mm	7 mm	12 mm	12 mm	8 mm	13 mm	9 mm			
CCCCc1nc(Cl)c(-c2cc(-c3ccc4oc5ccccc5c4c3)nc3c2C(=O)c2ccccc2-3)n1Cc1ccccc1	10 mm	7 mm	11 mm	13 mm	9 mm	13 mm	9 mm			
CCCCc1nc(Cl)c(-c2cc(-c3cccc(Br)n3)nc3c2C(=O)c2ccccc2-3)n1Cc1ccccc1	11 mm	9 mm	12 mm	9 mm	9 mm	12 mm	8 mm			
CCCCc1nc(Cl)c(-c2cc(-c3ccc(C)cc3)nc3c2C(=O)c2ccccc2-3)n1Cc1ccccc1	10 mm	7 mm	10 mm	11 mm	9 mm	8 mm	8 mm			
CCCCc1nc(Cl)c(-c2cc(-c3cccc4ccccc34)nc3c2C(=O)c2ccccc2-3)n1Cc1ccccc1	12 mm	5 mm	12 mm	12 mm	9 mm	6 mm	10 mm			
CCCCc1nc(Cl)c(-c2cc(-c3ccc(OC)cc3)nc3c2C(=O)c2ccccc2-3)n1Cc1ccccc1	12 mm	6 mm	10 mm	11 mm	8 mm	9 mm	9 mm			
CCCCc1nc(Cl)c(-c2cc(-c3ccc(Br)cc3)nc3c2C(=O)c2ccccc2-3)n1Cc1ccccc1	10 mm	7 mm	12 mm	12 mm	9 mm	6 mm	9 mm			
CCCCc1nc(Cl)c(-c2cc(-c3ccco3)nc3c2C(=O)c2ccccc2-3)n1Cc1ccccc1	13 mm	10 mm	15 mm	15 mm	8 mm	14 mm	8 mm			
CCCCc1nc(Cl)c(-c2cc(-c3cn(S(=O)(=O)c4ccc(C)cc4)c4ccccc34)nc3c2C(=O)c2ccccc2-3)n1Cc1ccccc1	13 mm	11 mm	10 mm	12 mm	8 mm	7 mm	7 mm			
CCCCc1nc(Cl)c(-c2cc(-c3ccc4ccccc4c3)nc3c2C(=O)c2ccccc2-3)n1Cc1ccccc1	10 mm	6 mm	12 mm	12 mm	8 mm	13 mm	9 mm			
NYSTATIN										9 mm

Reference: ChEMBL document CHEMBL2203022, “Design, synthesis and antimicrobial evaluation of novel 1-benzyl 2-butyl-4-chloroimidazole embodied 4-azafluorenones via molecular hybridization approach” (2012)
